The values that follow come from ChEMBL document CHEMBL1124034, “Adenosine deaminase inhibitors. Synthesis and biological activity of deaza analogues of erythro-9-(2-hydroxy-3-nonyl)adenine” (J Med Chem, 1988).

As a reminder, the Ki is a measure of affinity in units of concentration, obtained from inhibition or displacement. Low values mean higher affinity, high ones lower affinity.

Test [1] deals with KB. In words: In vitro antitumor activity against human KB cell line at 72 h. The class given is functional. The conditions noted are these: read-out: ID50 (the source's name). Put shortly:
(§1)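 Human HeLa (cervix carcinoma) and KB (oral epidermoid carcinoma) monolayers in Eagle's MEM with nonessential amino acids, Earle's BSS, 10% fetal calf serum and penicillin/streptomycin/kanamycin. Exponentially growing cells (5×10^5) were exposed to varying drug concentrations for 72 or 144 h and counted by Coulter counter. ID50 is the concentration giving 50% growth inhibition versus untreated controls.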

In test [2] the target is T1, Adenosine deaminase (Bos taurus, UniProt P56658).
T1 sequence (P56658 whole entry): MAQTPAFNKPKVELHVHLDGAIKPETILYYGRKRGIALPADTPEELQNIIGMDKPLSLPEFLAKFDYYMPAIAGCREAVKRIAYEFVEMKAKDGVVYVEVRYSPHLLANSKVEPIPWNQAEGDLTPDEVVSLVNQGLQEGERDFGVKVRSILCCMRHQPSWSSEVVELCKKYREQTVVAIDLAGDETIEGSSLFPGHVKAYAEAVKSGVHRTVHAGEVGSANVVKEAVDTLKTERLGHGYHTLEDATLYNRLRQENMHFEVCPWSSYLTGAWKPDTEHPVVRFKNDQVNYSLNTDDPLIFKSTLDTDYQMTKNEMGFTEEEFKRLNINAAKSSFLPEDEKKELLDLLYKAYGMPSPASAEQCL
In words: Inhibition constant (Ki) against calf intestine adenosine deaminase.

In test [3] the test system is KB. In words: In vitro antitumor activity against human KB cell line at 144 h. The class given is functional. The conditions noted are these: read-out: ID50 (the source's name). Put shortly:
as §1

Test [4] deals with P388. Description: In vitro antitumor activity against murine doxorubicin-resistant P388 cell line at 72 h. In kind it is functional. Particulars: Mus musculus, P388, 72 h; read-out: ID50 (the source's name).
For test [5], the target named is T2, Adenosine deaminase (Homo sapiens, UniProt P00813).
T2 sequence (P00813 whole entry): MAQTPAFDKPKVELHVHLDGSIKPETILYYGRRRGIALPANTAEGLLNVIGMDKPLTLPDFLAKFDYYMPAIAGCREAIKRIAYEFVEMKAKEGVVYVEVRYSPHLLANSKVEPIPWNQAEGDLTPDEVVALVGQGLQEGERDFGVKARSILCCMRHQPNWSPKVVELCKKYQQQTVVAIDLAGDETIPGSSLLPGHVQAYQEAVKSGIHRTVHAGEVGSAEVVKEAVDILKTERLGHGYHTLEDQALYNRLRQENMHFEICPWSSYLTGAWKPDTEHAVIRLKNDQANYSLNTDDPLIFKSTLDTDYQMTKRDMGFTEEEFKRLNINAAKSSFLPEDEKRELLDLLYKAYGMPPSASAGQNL
In words: Inhibition constant (Ki) against Human erythrocyte adenosine deaminase.

The test system of a further test is L1210. In words: In vitro antitumor activity against murine L1210 cell line at 72 h. The class given is functional. The conditions noted are these: Mus musculus, L1210, 72 h; read-out: ID50 (the source's name).
Test [6] has as its system HeLa. In words: In vitro antitumor activity against human HeLa cell line at 72 h. In kind it is functional. Particulars: read-out: ID50 (the source's name). In outline:
as §1

The subject of test [7] is HeLa. In words: In vitro antitumor activity against human HeLa cell line at 144 hr. The class given is functional. The conditions noted are these: read-out: ID50 (the source's name). In outline: as §1
Test [8] has as its system P388. In words: In vitro antitumor activity against murine P388 cell line at 72 h. The class given is functional. The conditions noted are these: Mus musculus, P388, 72 h; read-out: ID50 (the source's name).
Test [9] concerns P388. Description: In vitro antitumor activity against murine doxorubicin resistant P388 cell line at 72 h. The class given is functional. The conditions noted are these: Mus musculus, P388, 72 h; read-out: ID50 (the source's name).
Test [10] deals with HeLa. In words: In vitro antitumor activity against human HeLa cell line at 144 h. The class given is functional. The conditions noted are these: read-out: ID50 (the source's name). Put shortly: as §1

Molecules are shown by their SMILES.

As for `CCCCCCC(C(C)O)n1cnc2c(N)cccc21` (centres undefined), the IC50 in the test with KB [1] was 32.8 µM; in the test on KB [3] it was 30.1 µM; in the test with P388 [4], 47.9 µM; in the test with L1210, 26.8 µM; in the test with HeLa [6] it was 38.3 µM; with HeLa [7], 18.6 µM. The IC50 in the test on P388 [8] was determined as 62.9 µM. Besides, the Ki came out at 71 µM on Adenosine deaminase [2] and 15 µM at Adenosine deaminase [5].
In the case of `CCCCCCC(C(C)O)n1cnc2c(N)nccc21` (centres undefined), the IC50 with KB [1] turned out to be 31.9 µM; with KB [3], 5.5 µM; with P388 [9] it was 19.2 µM; in the test with L1210, 18.6 µM; in the test on HeLa [10] it was 18.6 µM; with HeLa [6] it was 142 µM. Moreover, the IC50 in the test with P388 [8] was determined as 21.8 µM. The molecule further gave a Ki on Adenosine deaminase [5] of 0.0063 µM.
Take `CCCCCCC(C(C)O)n1ccc2c(N)ncnc21` (centres undefined): the IC50 in the test with KB [1] was determined as 20.7 µM; with KB [3] it was 8.5 µM; in the test with P388 [9], 3.8 µM; in the test on L1210 it was 18.4 µM; in the test with HeLa [10], 4.7 µM; in the test on HeLa [6], 60.4 µM. The IC50 in the test on P388 [8] is 20.7 µM. In addition, the Ki on Adenosine deaminase [2] was 400 µM; on Adenosine deaminase [5], 180 µM.
As to `CCCCCCC(C(C)O)n1cnc2c(N)ccnc21` (centres undefined), the IC50 is 49.1 µM in the test with KB [1]; 30 µM in the test on KB [3]; 38.2 µM in the test on P388 [9]; 49.1 µM in the test on L1210; 21.8 µM with HeLa [10]; 112 µM with HeLa [6]. The IC50 in the test with P388 [8] was 98.2 µM. The molecule also registered a Ki at Adenosine deaminase [5] of 0.12 µM.
Regarding `CCCCCC[C@@H]([C@@H](C)O)n1cnc2c(N)ncnc21` [EHNA], the IC50 with KB [1] was found to be 81.6 µM; in the test on KB [3], 46.3 µM; in the test on P388 [9], 13.4 µM; in the test on L1210 it was 22.9 µM; in the test on HeLa [10] it was 23.4 µM; in the test on HeLa [6] it was 179 µM. Further, the IC50 with P388 [8] is 27.2 µM. For the same molecule, the Ki on Adenosine deaminase [5] was 0.0043 µM.
As to `Nc1ncnc2c1ncn2[C@@H]1O[C@H](CO)[C@@H](O)[C@@H]1O` [VIDARABINE], the IC50 worked out at 89.8 µM in the test with KB [1]; 25.4 µM with KB [3]; 10.8 µM with P388 [4]; 23.6 µM in the test with L1210; 46 µM in the test on HeLa [6]; 27.7 µM in the test on HeLa [7]. Besides, the IC50 in the test on P388 [8] is 12.7 µM.
